# Screening results: PubChem BioAssay, several laboratories
# Lmaj promast: Leishmania major promastigote growth inhibition; AID 1063; Leishmania major promastigotes, resazurin fluorescence viability; inhibition, % at 10 µM; actives 9% (n = 200,000); in the data active = inhibition above about 50%;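 note: promastigotes grown with compound for 44 hours at 28 °C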
# Lipid droplet: modulators of hepatic lipid droplet formation; AML12 mouse hepatocytes, oleate lipid droplets, BODIPY imaging; AID 1656; actives 0.4% (n = 240,000); inhibition, % at 6.5 µM;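 active = lipid droplet intensity inhibited by at least 50%, with more than 500 cells counted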
#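 System: AML12 hepatocytes (mouse). Probe or stimulus: oleic acid at 100 µM to induce lipid droplet formation. Times: overnight treatment with compound plus oleate. Detection: Image-based BODIPY and DAPI two-channel analysis. Evaluation: percent inhibition of filter-corrected integrated lipid droplet intensity per well.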
# T cruzi repl: blocks replication of Trypanosoma cruzi. T. cruzi beta-gal in NIH3T3, luminescence, 90 h. inhibition, % (concentration not given with the values). actives 1.4% (n = 300,000). AID 1885;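 active = mean inhibition across valid replicates above about 55%, limit read from the data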;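 note: signal also drops with host cell toxicity which is not excluded here; 0% = plate median of DMSO wells and 100% = zero luminescence signal; higher percent means less beta-gal luminescence so fewer parasites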
#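 Assay system: NIH/3T3 fibroblasts plus reporter T. cruzi. Amount: NIH/3T3 cells, 5,000 per well. Buffer or medium: DMEM, 2% fetal bovine serum. Doses: compound pinned at 50 nL/well, DMSO. Schedule: ≥90 h infection period, 3 h prior cell attachment. Signal: luminescent β-galactosidase signal after 60 min lysis. Read-out: parasite load inhibition, %.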
# DTT redox prof: compounds producing H2O2 with reducing agent – biochemical, NIH compound library profiling, artefact control for MLSCN library redox annotation, primary screen | DTT-dependent redox cycling H2O2, phenol red/HRP absorbance; 100% = 100 µM peroxide control, 0% = buffer | activation, % at 10 µM | actives 0.03% (n = 200,000) | AID 878;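 active = activation of at least 50% relative to the plate's high and low controls in the primary single-dose screen; inactive = activation below 50%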;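 note: compound incubated with DTT at 0.8 mM final as the reducing agent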
# MPTP inh: permeability transition pore inhibition. actives 1.4% (n = 360,000). isolated mouse mitochondria, Ca2+ swelling absorbance, 30 min. inhibition, % at 10 µM;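 active = inhibition of 50% or more, scaled per plate between neutral and stimulator controls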;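 note: 0% = DMSO wells given calcium and 100% = 1 mM EGTA wells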
# The depositor's hits bear a star; · = not tested or not shown. Many of the other results were omitted from the sample, so hits are more common in it than they were.
SMILES,Lmaj promast,Lipid droplet,T cruzi repl,DTT redox prof,MPTP inh
O=C(c1ccccc1NS(=O)(=O)c1cccc([N+](=O)[O-])c1)N1CCCC1,·,-16,3,·,-1
CCOc1nc(NCCc2ccc(OC)c(OC)c2)nc(NC(C)(C)CO)n1,53*,·,2,1,0
CC1CN(S(=O)(=O)c2ccc(C(=O)Nc3nnc(-c4ccc5c(c4)CCCC5)o3)cc2)CC(C)O1 (configuration not stated),99*,·,61*,-1,-16
COc1ccccc1N1CCN(C(=S)Nc2ccc3nc(N4CCOCC4)cc(C)c3c2)CC1,53*,9,31,-1,1
Cc1ccc(OCCNC(=O)C(=O)NCc2ccco2)cc1,-6,5,-47,-2,1
CCc1nc(C)cn1S(=O)(=O)c1ccc(Cl)c(Cl)c1Cl,97*,-6,27,0,42
Cc1ccc(S(=O)(=O)N(C)CC(=O)Nc2nc3ccccc3s2)cc1,5,6,9,-1,1
COc1cccc(C(=O)COc2ccccc2-c2ccccc2)c1,53*,-16,9,-1,22
S=C(Nc1ccc(Cl)c(Cl)c1)N1CCCC1,·,-3,-15,·,0
Cc1noc(C)c1COC(=O)C(c1ccccc1)c1ccccc1,-8,14,-7,-1,1
Cc1ccc(N2C(=O)NC(C(F)(F)F)(C(F)(F)F)C3=C2CC(C)(C)CC3=O)cc1,51*,-2,19,0,1
COc1ccc2ccccc2c1-c1sc(Nc2ccccc2)n[n+]1-c1ccc(F)cc1,·,1,61*,·,45
COc1ccc(CNC(=O)c2ccccc2SCC(=O)NCc2ccco2)cc1,·,·,·,·,0
CC(C)(C)c1ccc(OCCNCc2ccccc2)cc1,·,4,7,·,8
COCCn1c(SCC(=O)NC2CC2)nc2ccccc21,·,·,·,·,-2
Cc1ccc(CNC(=O)/C=C/c2ccc(S(=O)(=O)NCc3ccco3)cc2)cc1,78*,22,-6,0,43
Cc1ccc(N/N=C(\Cc2nc3ccccc3[nH]2)c2ccccc2)cc1,88*,-84,·,0,6
COc1cccc(Oc2nc(-c3ccncc3)nc3ccccc23)c1,·,22,55*,·,1
CCOC(=O)c1nc2sc3c(c2c(=O)[nH]1)CCC(C)C3 (configuration not stated),·,5,-3,·,1
Cc1cc(NC(=O)c2ccc(Cl)c(S(=O)(=O)N3CCCCC3)c2)no1,·,1,-20,·,-1
COc1ccc(S(=O)(=O)NCc2ccc(C(=O)N3CCN(Cc4ccccc4)CC3)cc2)cc1,·,6,30,·,0
COc1ccc(C(=O)c2coc3ccc(O)c(CN4CCCC4)c23)cc1,7,·,-13,0,0
Fc1ccc2[nH]c3c(N4CCN(C5CCCCC5)CC4)ncnc3c2c1,85*,·,6,-1,·
Cc1cc(Cl)cc(Br)c1OCCCCn1cncn1,93*,-9,35,0,-1
CC1CCCCN1S(=O)(=O)c1ccc(N(C(=O)c2cnccn2)C(C(=O)NC2CCCCC2)c2cccs2)cc1 (configuration not stated),14,-4,12,0,0
SMILES,Lmaj promast,Lipid droplet,T cruzi repl,DTT redox prof,MPTP inh
COc1cc(OC)cc(C(=O)NCCCNC(=O)c2ccccn2)c1,·,-4,-7,·,-2
CCOC(=O)C1=CCN(S(C)(=O)=O)C1c1ccc(C)cc1 (configuration not stated),·,·,·,·,0
O=C1N=c2ccccc2=C1c1c(O)n(-c2cccc(F)c2)[nH]c1=O,61*,12,-9,0,21
CCOC(=O)Cc1csc(NC(=O)c2c(O)c3c(n(CC(C)C)c2=O)CCCC3)n1,·,-9,-8,·,-4
O=C(O)/C=C/c1ccc(S(=O)(=O)NCc2ccco2)cc1,8,29,-17,-3,0
Cc1nnsc1C(=O)NC1CCCc2c1cnn2-c1ccc(C(C)(C)C)cc1 (configuration not stated),·,-13,56*,·,33
CCOc1ccc(-c2nc(CCl)cs2)cc1OC,22,-15,-16,0,-1
CCOC(=O)N(C)c1c(CC)nc2c(OCc3ccccc3)cccn12,·,·,·,·,-1
CN1CCc2c(n(CC(O)CN3CCN(CCO)CC3)c3ccccc23)C1=O (configuration not stated),-8,-113,0,0,-1
Cc1cc2[nH]c3c4ccccc4nc(C)c3c2cc1C,·,·,·,·,14
Cc1cc(N2CCN(C)CC2)nc2ccc(NC(=O)c3ccc4c(c3)OCO4)cc12,100*,2,·,0,0
CCCCc1nnc(NC(=O)COC)s1,-1,6,4,0,-1
CCCCCc1ccc(OCCCC[n+]2cccc(C)c2)c(CCCCC)c1,101*,-31,52,0,10
O=C(NC(CC(=O)N1CCCC(C(F)(F)F)C1)c1ccccc1)c1ccccc1Cl (configuration not stated),·,-8,13,·,-1
CCCC1=Nc2cc(C(=O)NCCCOCC)ccc2Sc2ccccc21,18,·,33,-4,-1
O=S(=O)(c1cccc(Br)c1)N1CCN(c2ncnc3scc(-c4ccccc4)c23)CC1,·,·,·,·,-2
Cc1ccc2oc(C(=O)N(C)CCC(O)c3ccccc3)c(C)c2c1 (configuration not stated),·,-1,-1,·,0
O=S(=O)(CCN1C=CC(C(F)(F)F)=NCC1)c1ccc(Cl)cc1Cl,·,-2,-2,·,0
O=C(CSc1nnc(-c2ccc(S(=O)(=O)N3CCCC3)cc2)o1)NCc1ccccc1,99*,2,9,-1,1
CCOc1ccc(CN2CCN(Cc3[nH]c4ccccc4c3C)CC2CCO)cc1 (configuration not stated),77*,-4,53,0,-3
CN(C)CCCN(Cc1ccccc1)C(=S)NCc1ccccc1,86*,5,-8,0,1
Cc1ccc([N+](=O)[O-])cc1Nc1nc(N2CCCC2)nc(N2CCCC2)n1,·,2,1,·,1
O=C(Nc1ccc(F)cc1)c1ccccc1S(=O)(=O)c1ccccc1[N+](=O)[O-],58*,-3,-11,0,0
O=C(CC1C(=O)N(c2ccccc2)C(=S)N1c1ccccc1)c1ccc(Br)cc1 (configuration not stated),51*,2,-1,0,1
CC(C)(C)c1ccc(C(=O)NNc2cc(N3CCCCC3)nc(N3CCCCC3)n2)cc1,11,18,93*,-7,9
CC1(C)CC(=O)C(C=Nc2ccccc2Sc2ccccc2)=C(O)C1,71*,13,-10,0,-1
